In the library only some 4.2% were active in any assay of this set; here they are far more common.
GalR3 antag: GalR3 antagonists in HEK293 cells, primary screen, cell-based, fluorescence readout; Galanin receptor type 3 (Homo sapiens), O60755; HEK293 GalR3-CNG cAMP membrane potential fluorescence; galR3 body fused to GalR1 C-terminus; inhibition, % at 3 µM; 360,000 compounds, 0.44% hits;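 active = inhibition above the screen-wide average plus 3 SD, cut at about 13% in these data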;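 also: forskolin and galanin both at EC90 stimulate the cells; cAMP rise reported by CNG channel membrane potential dye signal; 0% = forskolin plus galanin with DMSO and 100% = forskolin alone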
Target sequence (O60755 1-299 limits assumed): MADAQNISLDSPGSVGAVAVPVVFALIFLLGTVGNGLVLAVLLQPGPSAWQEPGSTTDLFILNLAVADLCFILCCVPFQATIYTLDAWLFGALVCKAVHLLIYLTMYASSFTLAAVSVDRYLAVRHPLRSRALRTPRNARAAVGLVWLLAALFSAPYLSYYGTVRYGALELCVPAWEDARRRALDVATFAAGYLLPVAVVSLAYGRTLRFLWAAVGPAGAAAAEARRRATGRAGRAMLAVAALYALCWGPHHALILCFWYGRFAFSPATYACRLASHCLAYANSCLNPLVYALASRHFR
CHO parental Ca: ATP-evoked calcium signal inhibitors, parental CHO, primary screen, counter-screen for OX1R antagonist project, cell-based, fluorescence, Fluo-8 calcium dye | parental CHO-K1, ATP-induced calcium, Fluo-8 fluorescence | inhibition, % at 5.6 µM | 330,000 compounds, 0.63% hits | AID 463079, 2010;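 active = inhibition above that plate's mean sample inhibition plus 3 SD, cut at about 26% in these data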;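 also: 0% = ATP-challenged DMSO wells and 100% = DMSO wells without ATP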
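Material – parental CHO cells · Reagent – ATP stimulus · Compound – single nominal dose of 5.6 µM per compound · Detection – Fluo-8 fluorescence · Read-out basis – percent inhibition of calcium signal · Controls – ATP-challenged DMSO wells low, unchallenged DMSO wells high · Repeats – no replicates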
TAAR1 antagonist: human TAAR1 antagonists, primary screen, Fluo-8 calcium fluorescence, CHO RD-HGA16 cells; antagonist; inhibition, % at 3 µM; 360,000 compounds, 1.5% hits; Trace amine-associated receptor 1 (Homo sapiens), Q96RJ0;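 active = inhibition above a per-plate cutoff, the mean inhibition of test compounds on that plate plus 3 SD, cut at about 49% in these data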;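 also: 0% = DMSO plus EC80 beta-PEA response and 100% = DMSO alone without agonist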
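Material: RD-HGA16 CHO cells with stable hTAAR1 and Gα16; Dosing: single nominal final test compound concentration of 3 µM; Schedule: seeding 17-24 h prior, 75-min 37 °C, 30-min RT dye loading; Detection: kinetic Fluo-8 calcium fluorescence measurement; Measure: % inhibition from peak post-agonist over basal fluorescence ratio; Benchmarks: vehicle and agonist controls.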
OX1R antag-1: OX1R (HCRTR1) antagonists, primary screen, fluorescence, CHO/OX1R cells, Fluo-8 calcium, orexin A. Orexin/Hypocretin receptor type 1 (Homo sapiens), O43613. Fluo-8 calcium fluorescence. inhibition, % at 5 µM. 330,000 compounds, 0.43% hits;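 active = inhibition above its plate's threshold, mean inhibition of all tested compounds on the plate plus 3 SD, cut at about 37% in these data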;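 also: 0% = orexin A challenge wells and 100% = SB-334867-A antagonist wells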
Target sequence (O43613 whole entry, looked up): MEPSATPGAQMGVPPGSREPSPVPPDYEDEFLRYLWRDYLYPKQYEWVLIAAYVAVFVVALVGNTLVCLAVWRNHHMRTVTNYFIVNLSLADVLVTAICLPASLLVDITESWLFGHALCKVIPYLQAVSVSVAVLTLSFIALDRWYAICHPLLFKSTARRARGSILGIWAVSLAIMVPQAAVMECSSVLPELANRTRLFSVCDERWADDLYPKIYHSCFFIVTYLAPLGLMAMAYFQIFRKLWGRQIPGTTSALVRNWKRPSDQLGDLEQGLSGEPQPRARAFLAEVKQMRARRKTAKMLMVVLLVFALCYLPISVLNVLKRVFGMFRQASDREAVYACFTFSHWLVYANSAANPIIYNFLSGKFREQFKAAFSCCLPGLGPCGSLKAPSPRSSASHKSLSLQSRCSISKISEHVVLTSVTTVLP
OX1R antag-2: antagonists of human orexin 1 receptor (OX1R) | Orexin/Hypocretin receptor type 1 (Homo sapiens), O43613 | inhibition, % at 6.6 µM | 330,000 compounds, 1.8% hits | OX1R-expressing cells, FRET antagonist read-out; in the data active = inhibition mostly above about 38%, no sharp cut-off; inactive = mostly below about 40%;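 also: 0% = agonist challenge alone and 100% = reference antagonist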
TAAR1 ag: human TAAR1 agonists, primary screen, Fluo-8 calcium fluorescence, CHO RD-HGA16 cells. Trace amine-associated receptor 1 (Homo sapiens), Q96RJ0. AID 624467, 2012. activation, % at 3 µM. vehicle wells 0%, saturating PEA agonist 100%. 360,000 compounds, 0.99% hits;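 active = activation above the mean activation of all test compounds in the run plus 3 SD, cut at about 38% in these data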
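Test system: RD-HGA16 (CHO) cells co-expressing Gα16 and hTAAR1; dosing: one-point dosing at 3 µM (nominal); timing: 17-24 h seeding, 75 min 37 °C dye, 30 min RT; signal: kinetic Fluo-8 calcium fluorescence; read-out basis: % activation relative to PEA EC100 response; controls: DMSO and PEA EC100; replicates: n 1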
TAAR1 nonsel count: nonselective antagonists in TAAR1 counter-screen cells, counter-screen for hTAAR1 antagonist project, cell-based, fluorescence, calcium | shares compounds with TAAR1 antagonist | counterscreen cell line, antagonist mode | inhibition, % at 3 µM | 2,400 compounds, 77% hits | AID 651780, 2012; in the data active = inhibition above about 22%;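 also: CHO-Ga16 host cells stimulated with ATP at an EC80 level; 0% = agonist EC80 plus vehicle and 100% = vehicle without agonist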
TAAR1 ant conf: human TAAR1 antagonists, retest of hits, confirmation, cell-based, fluorescence. shares compounds with TAAR1 antagonist. TAAR1-expressing cells, fluorescence antagonist read-out. inhibition, % at 3 µM. 2,400 compounds, 40% hits. AID 651785, 2012; in the data active = inhibition above about 49%;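 also: CHO-Ga16 host cells challenged with agonist PEA near its EC80; 0% = agonist at EC80 plus vehicle and 100% = vehicle with no agonist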
Ga16 nonsel ag: calcium activation in Ga16-expressing cells, counter-screen for TAAR1 antagonist project, cell-based, fluorescence; 2,400 compounds, 18% hits; AID 651953, 2012; activation, % at 3 µM; shares compounds with TAAR1 antagonist; agonist counterscreen; in the data active = activation above about 12%;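 also: 0% = vehicle wells and 100% = saturating stimulus response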
TAAR1 ag counter: TAAR1 activation by candidate antagonists – cell-based, fluorescence, counter-screen for TAAR1 antagonist project; shares compounds with TAAR1 antagonist; hTAAR1 cell line, agonist mode; activation, % at 3 µM; 2,400 compounds, 2% hits; AID 651955, 2012; in the data active = activation above about 37%;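 also: CHO cells stably expressing TAAR1 with calcium dye readout; 0% = DMSO vehicle and 100% = full agonist response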
* = called active by the depositor.

Screening Nc1ccc(CCNc2ncnc3c2ncn3[C@@H]2O[C@H](CO)[C@@H](O)[C@H]2O)cc1 returned GalR3 antag 10.9, CHO parental Ca -4.0, TAAR1 antagonist -2.6, OX1R antag-1 -8.1, OX1R antag-2 23.8 and TAAR1 ag -0.3.
`CN(C)S(=O)(=O)c1cccc(NC(=O)COC(=O)CCc2nc3ccccc3s2)c1` gave GalR3 antag -1.5, CHO parental Ca -0.3, TAAR1 antagonist -4.3, OX1R antag-1 2.6, OX1R antag-2 37.3 and TAAR1 ag 16.1.
Screening COc1ccc(/C=C2\CN(Cc3ccccc3)C/C(=C\c3ccc(OC)c(O)c3)C2=O)cc1O returned GalR3 antag -4.9, CHO parental Ca -15.1, TAAR1 antagonist 70.6*, OX1R antag-1 -6.5, OX1R antag-2 24.2, TAAR1 ag 13.5, TAAR1 nonsel count 29.0*, TAAR1 ant conf 50.6*, Ga16 nonsel ag 10.2 and TAAR1 ag counter 11.5.
Screening O=C(Cc1c[nH]c2ccccc12)Nc1ccc(Nc2cccnc2)c(-c2cc(F)cc(F)c2)c1 returned GalR3 antag -7.6, TAAR1 antagonist 89.0*, TAAR1 ag 18.3, TAAR1 nonsel count 36.2*, TAAR1 ant conf 57.0*, Ga16 nonsel ag 14.3* and TAAR1 ag counter 15.2.
`COc1ccccc1CNC(=O)c1cc(-c2ccccc2)nn1CC1CC(c2cccnc2)=NO1` (stereo not drawn) gave GalR3 antag -1.8, CHO parental Ca -20.1, TAAR1 antagonist 53.3*, OX1R antag-1 -22.5, OX1R antag-2 9.0, TAAR1 ag 13.7, TAAR1 nonsel count 20.3, TAAR1 ant conf 47.4, Ga16 nonsel ag 8.5 and TAAR1 ag counter 10.9.
Screening O=C(COC(=O)CCc1ccc(S(=O)(=O)N2CCOCC2)cc1)NC1CCCC1 returned GalR3 antag -2.0, CHO parental Ca -8.4, TAAR1 antagonist -21.6, OX1R antag-1 -21.6, OX1R antag-2 11.9 and TAAR1 ag 12.3.
`O=C(Cn1cnc2ccccc2c1=O)Nc1ccc2c(c1)OCCO2` gave GalR3 antag -1.7, CHO parental Ca -2.7, TAAR1 antagonist 10.8, OX1R antag-1 1.3, OX1R antag-2 10.1 and TAAR1 ag 5.3.
COCCNC(=S)N1CCC(c2nc(-c3ccc(N(C)C)cc3)no2)CC1 was read as GalR3 antag -9.3, CHO parental Ca -7.1, TAAR1 antagonist -18.8, OX1R antag-1 -13.8, OX1R antag-2 15.1 and TAAR1 ag 12.3.
Screening COc1ccc(-c2csc(NC(=O)c3cccc(N4C(=O)CCC4=O)c3)n2)cc1OC returned GalR3 antag -4.1, CHO parental Ca -9.3, TAAR1 antagonist 65.1*, OX1R antag-1 -7.1, OX1R antag-2 7.8, TAAR1 ag 8.5, TAAR1 nonsel count 21.0, TAAR1 ant conf 33.0, Ga16 nonsel ag 6.9 and TAAR1 ag counter 8.9.
For COc1ccc(/C=N/NC(=O)c2nc(-c3ccccc3)cc(-c3ccccc3)n2)cc1OC the results were GalR3 antag -0.6, CHO parental Ca -16.4, TAAR1 antagonist 50.6*, OX1R antag-1 -20.2, OX1R antag-2 15.7, TAAR1 ag 20.7, TAAR1 nonsel count 26.0*, TAAR1 ant conf 44.1, Ga16 nonsel ag 7.3 and TAAR1 ag counter 8.9.
`COc1cccc(OC)c1C(=O)Nc1ccc(C)cc1C(=O)c1ccccc1` gave GalR3 antag -3.2, CHO parental Ca -29.7, TAAR1 antagonist 21.1, OX1R antag-1 -21.8, OX1R antag-2 12.7 and TAAR1 ag 10.2.
For Cc1ccc(NC(=O)CN(C)S(=O)(=O)c2cccc3nsnc23)cc1C the results were GalR3 antag -2.6, CHO parental Ca -26.5, TAAR1 antagonist -16.5, OX1R antag-1 -18.4, OX1R antag-2 63.9 and TAAR1 ag 7.0.
COc1ccccc1CNC(=O)c1cc2c(C)nn(Cc3ccc(F)cc3)c2s1 was read as GalR3 antag -2.2, CHO parental Ca 10.3, TAAR1 antagonist -4.0, OX1R antag-1 29.2, OX1R antag-2 44.2 and TAAR1 ag -0.4.
`O=[N+]([O-])c1cc(Cc2ccccc2)cc(C=Nc2ccc(N3CCOCC3)cc2)c1O` gave CHO parental Ca -14.0, OX1R antag-1 -11.4 and OX1R antag-2 29.0.
`O=C(CSc1nc2ccccc2o1)N1CCN(S(=O)(=O)c2ccc3ccccc3c2)CC1` gave GalR3 antag 3.5, CHO parental Ca -22.5, TAAR1 antagonist -1.5, OX1R antag-1 -10.5, OX1R antag-2 47.5 and TAAR1 ag 0.2.
CCn1cc(C(=O)NCCCN(CC(C)C)CC(C)C)c(=O)c2cc(S(=O)(=O)N3CCOCC3)ccc21 was read as GalR3 antag -9.1, CHO parental Ca -10.5, TAAR1 antagonist -14.9, OX1R antag-1 -7.9, OX1R antag-2 18.2 and TAAR1 ag -0.2.
Cc1n[nH]c(C)c1S(=O)(=O)N(CC(=O)NC1CCCC1)c1ccc(C(C)C)cc1 was read as GalR3 antag -1.1, CHO parental Ca -4.1, TAAR1 antagonist 61.3*, OX1R antag-1 -16.8, OX1R antag-2 9.0, TAAR1 ag 8.8, TAAR1 nonsel count 22.5*, TAAR1 ant conf 38.1, Ga16 nonsel ag 7.8 and TAAR1 ag counter 10.8.
For COc1cccc(-c2nc(NC3CCCC3)c3ccccc3n2)c1O the results were GalR3 antag -10.8, CHO parental Ca -6.2, TAAR1 antagonist 61.4*, OX1R antag-1 11.3, OX1R antag-2 30.1, TAAR1 ag 8.2, TAAR1 nonsel count 21.5*, TAAR1 ant conf 52.6*, Ga16 nonsel ag 7.5 and TAAR1 ag counter 12.2.

Screening results deposited in PubChem by The Scripps Research Institute Molecular Screening Center.
